Data: ChEMBL document CHEMBL3046951, “Volatile constituents from the leaves of Callicarpa japonica Thunb. and their antibacterial activities” (2004)

Legend:
Type in all cases: functional
Salmonella typhimurium [1] = experiment: Antimicrobial activity against Salmonella enterica subsp. enterica serovar Typhimurium ATCC 14028 assessed as growth inhibition rate at 0.017 mg/l after 72 hr by spectrophotometry; details: ATCC 14028, 72 h, read-out: GI
Summary of the method: (§1)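 Salmonella Typhimurium ATCC 14028 grown in nutrient broth at 30 °C, precultured 24 h, then subcultured 1:100 for 18 h before testing. Single volatile compounds (>95% pure) were added. OD was read every 24 h over 72 h in a Bioscreen C, with 10% Tween 80 as the comparison control.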

Escherichia coli [2] = experiment: Antimicrobial activity against Escherichia coli O157:H7 ATCC 43894 assessed as growth inhibition rate at 3.4 mg/l after 72 hr by spectrophotometry; details: O157:H7 ATCC 43894, 72 h, read-out: GI
Salmonella typhimurium [3] = experiment: Antimicrobial activity against Salmonella enterica subsp. enterica serovar Typhimurium ATCC 14028 assessed as growth inhibition rate at 0.68 mg/l after 72 hr by spectrophotometry; details: ATCC 14028, 72 h, read-out: GI; summary of the method: as §1
Escherichia coli [4] = experiment: Antimicrobial activity against Escherichia coli O157:H7 ATCC 43894 assessed as growth inhibition rate at 0.068 mg/l after 72 hr by spectrophotometry; details: O157:H7 ATCC 43894, 72 h, read-out: GI
Bacillus cereus [5] = experiment: Antimicrobial activity against Bacillus cereus ATCC 11778 assessed as growth inhibition rate at 3.4 mg/l after 72 hr by spectrophotometry; details: ATCC 11778, 72 h, read-out: GI
Summary of the method: (§2)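 Pure volatile compounds (purity >95%; one at 90%) were tested against B. cereus ATCC 11778. The strain was grown at 30 °C in nutrient broth for 24 h, then subcultured for 18 h. Optical density was read in a Bioscreen C every 24 h for 72 h, with 10% Tween 80 as the control.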

Staphylococcus aureus [6] = experiment: Antimicrobial activity against Staphylococcus aureus ATCC 25923 assessed as growth inhibition rate at 0.68 mg/l after 72 hr by spectrophotometry; details: ATCC 25923, 72 h, read-out: GI
Summary of the method: (§3)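 Staphylococcus aureus ATCC 25923 grown at 37 °C in tryptic soy broth, using an 18 h subculture of a 24 h culture. Individual leaf-volatile compounds (>95% purity) were tested. Bioscreen C optical density was recorded every 24 h for 72 h and compared with a 10% Tween 80 control.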

Vibrio parahaemolyticus [7] = experiment: Antimicrobial activity against Vibrio parahaemolyticus ATCC 33844 assessed as growth inhibition rate at 0.68 mg/l after 72 hr by spectrophotometry; details: ATCC 33844, 72 h, read-out: GI
Summary of the method: (§4)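 Vibrio parahaemolyticus ATCC 33844 grown at 37 °C in tryptic soy broth with 3% (w/v) NaCl, using an 18 h subculture of a 24 h culture. Pure compounds (>95% purity) were tested. Bioscreen C optical density was read every 24 h for 72 h against a 10% Tween 80 control.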

Bacillus cereus [8] = experiment: Antimicrobial activity against Bacillus cereus ATCC 11778 assessed as growth inhibition rate at 0.017 mg/l after 72 hr by spectrophotometry; details: ATCC 11778, 72 h, read-out: GI; summary of the method: as §2
Staphylococcus aureus [9] = experiment: Antimicrobial activity against Staphylococcus aureus ATCC 25923 assessed as growth inhibition rate at 3.4 mg/l after 72 hr by spectrophotometry; details: ATCC 25923, 72 h, read-out: GI; summary of the method: as §3
Salmonella typhimurium [10] = experiment: Antimicrobial activity against Salmonella enterica subsp. enterica serovar Typhimurium ATCC 14028 assessed as growth inhibition rate at 6.8 mg/l after 72 hr by spectrophotometry; details: ATCC 14028, 72 h, read-out: GI; summary of the method: as §1
Staphylococcus aureus [11] = experiment: Antimicrobial activity against Staphylococcus aureus ATCC 25923 assessed as growth inhibition rate at 0.34 mg/l after 72 hr by spectrophotometry; details: ATCC 25923, 72 h, read-out: GI
Listeria monocytogenes [12] = experiment: Antimicrobial activity against Listeria monocytogenes ATCC 19111 assessed as growth inhibition rate at 0.068 mg/l after 72 hr by spectrophotometry; details: ATCC 19111, 72 h, read-out: GI
Summary of the method: (§5)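 L. monocytogenes was grown at 30 °C in tryptic soy broth, subcultured for 18 h, and exposed to pure volatile compounds (>95% purity). Growth was followed by Bioscreen C optical density every 24 h for 72 h against a 10% Tween 80 control.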

Listeria monocytogenes [13] = experiment: Antimicrobial activity against Listeria monocytogenes ATCC 19111 assessed as growth inhibition rate at 0.017 mg/l after 72 hr by spectrophotometry; details: ATCC 19111, 72 h, read-out: GI; summary of the method: as §5
Listeria monocytogenes [14] = experiment: Antimicrobial activity against Listeria monocytogenes ATCC 19111 assessed as growth inhibition rate at 3.4 mg/l after 72 hr by spectrophotometry; details: ATCC 19111, 72 h, read-out: GI; summary of the method: as §5
Listeria monocytogenes [15] = experiment: Antimicrobial activity against Listeria monocytogenes ATCC 19111 assessed as growth inhibition rate at 0.34 mg/l after 72 hr by spectrophotometry; details: ATCC 19111, 72 h, read-out: GI; summary of the method: as §5
Salmonella typhimurium [16] = experiment: Antimicrobial activity against Salmonella enterica subsp. enterica serovar Typhimurium ATCC 14028 assessed as growth inhibition rate at 3.4 mg/l after 72 hr by spectrophotometry; details: ATCC 14028, 72 h, read-out: GI; summary of the method: as §1
Salmonella typhimurium [17] = experiment: Antimicrobial activity against Salmonella enterica subsp. enterica serovar Typhimurium ATCC 14028 assessed as growth inhibition rate at 0.068 mg/l after 72 hr by spectrophotometry; details: ATCC 14028, 72 h, read-out: GI; summary of the method: as §1
Listeria monocytogenes [18] = experiment: Antimicrobial activity against Listeria monocytogenes ATCC 19111 assessed as growth inhibition rate at 0.68 mg/l after 72 hr by spectrophotometry; details: ATCC 19111, 72 h, read-out: GI; summary of the method: as §5
Staphylococcus aureus [19] = experiment: Antimicrobial activity against Staphylococcus aureus ATCC 25923 assessed as growth inhibition rate at 6.8 mg/l after 72 hr by spectrophotometry; details: ATCC 25923, 72 h, read-out: GI; summary of the method: as §3
Bacillus cereus [20] = experiment: Antimicrobial activity against Bacillus cereus ATCC 11778 assessed as growth inhibition rate at 6.8 mg/l after 72 hr by spectrophotometry; details: ATCC 11778, 72 h, read-out: GI; summary of the method: as §2
Bacillus cereus [21] = experiment: Antimicrobial activity against Bacillus cereus ATCC 11778 assessed as growth inhibition rate at 0.068 mg/l after 72 hr by spectrophotometry; details: ATCC 11778, 72 h, read-out: GI; summary of the method: as §2
Staphylococcus aureus [22] = experiment: Antimicrobial activity against Staphylococcus aureus ATCC 25923 assessed as growth inhibition rate at 0.068 mg/l after 72 hr by spectrophotometry; details: ATCC 25923, 72 h, read-out: GI
Staphylococcus aureus [23] = experiment: Antimicrobial activity against Staphylococcus aureus ATCC 25923 assessed as growth inhibition rate at 0.017 mg/l after 72 hr by spectrophotometry; details: ATCC 25923, 72 h, read-out: GI
Vibrio parahaemolyticus [24] = experiment: Antimicrobial activity against Vibrio parahaemolyticus ATCC 33844 assessed as growth inhibition rate at 0.017 mg/l after 72 hr by spectrophotometry; details: ATCC 33844, 72 h, read-out: GI
Escherichia coli [25] = experiment: Antimicrobial activity against Escherichia coli O157:H7 ATCC 43894 assessed as growth inhibition rate at 0.017 mg/l after 72 hr by spectrophotometry; details: O157:H7 ATCC 43894, 72 h, read-out: GI
Vibrio parahaemolyticus [26] = experiment: Antimicrobial activity against Vibrio parahaemolyticus ATCC 33844 assessed as growth inhibition rate at 0.34 mg/l after 72 hr by spectrophotometry; details: ATCC 33844, 72 h, read-out: GI
Vibrio parahaemolyticus [27] = experiment: Antimicrobial activity against Vibrio parahaemolyticus ATCC 33844 assessed as growth inhibition rate at 3.4 mg/l after 72 hr by spectrophotometry; details: ATCC 33844, 72 h, read-out: GI; summary of the method: as §4
Vibrio parahaemolyticus [28] = experiment: Antimicrobial activity against Vibrio parahaemolyticus ATCC 33844 assessed as growth inhibition rate at 6.8 mg/l after 72 hr by spectrophotometry; details: ATCC 33844, 72 h, read-out: GI; summary of the method: as §4
Vibrio parahaemolyticus [29] = experiment: Antimicrobial activity against Vibrio parahaemolyticus ATCC 33844 assessed as growth inhibition rate at 0.068 mg/l after 72 hr by spectrophotometry; details: ATCC 33844, 72 h, read-out: GI
Escherichia coli [30] = experiment: Antimicrobial activity against Escherichia coli O157:H7 ATCC 43894 assessed as growth inhibition rate at 0.34 mg/l after 72 hr by spectrophotometry; details: O157:H7 ATCC 43894, 72 h, read-out: GI
Listeria monocytogenes [31] = experiment: Antimicrobial activity against Listeria monocytogenes ATCC 19111 assessed as growth inhibition rate at 6.8 mg/l after 72 hr by spectrophotometry; details: ATCC 19111, 72 h, read-out: GI; summary of the method: as §5
Bacillus cereus [32] = experiment: Antimicrobial activity against Bacillus cereus ATCC 11778 assessed as growth inhibition rate at 0.34 mg/l after 72 hr by spectrophotometry; details: ATCC 11778, 72 h, read-out: GI; summary of the method: as §2
Escherichia coli [33] = experiment: Antimicrobial activity against Escherichia coli O157:H7 ATCC 43894 assessed as growth inhibition rate at 0.68 mg/l after 72 hr by spectrophotometry; details: O157:H7 ATCC 43894, 72 h, read-out: GI
Salmonella typhimurium [34] = experiment: Antimicrobial activity against Salmonella enterica subsp. enterica serovar Typhimurium ATCC 14028 assessed as growth inhibition rate at 0.34 mg/l after 72 hr by spectrophotometry; details: ATCC 14028, 72 h, read-out: GI; summary of the method: as §1
Bacillus cereus [35] = experiment: Antimicrobial activity against Bacillus cereus ATCC 11778 assessed as growth inhibition rate at 0.68 mg/l after 72 hr by spectrophotometry; details: ATCC 11778, 72 h, read-out: GI; summary of the method: as §2
Escherichia coli [36] = experiment: Antimicrobial activity against Escherichia coli O157:H7 ATCC 43894 assessed as growth inhibition rate at 6.8 mg/l after 72 hr by spectrophotometry; details: O157:H7 ATCC 43894, 72 h, read-out: GI

SMILES: CC/C=C/C=C/C=O [2,4-HEPTADIENAL]
- inhibition of growth at 0.017 µg/mL (Salmonella typhimurium [1]): 5.8%
- inhibition of growth at 3.4 µg/mL (Escherichia coli [2]): 16.6%
- inhibition of growth at 0.68 µg/mL (Salmonella typhimurium [3]): 18.2%
- inhibition of growth at 0.068 µg/mL (Escherichia coli [4]): 0.5%
- inhibition of growth at 3.4 µg/mL (Bacillus cereus [5]): 92.9%
- inhibition of growth at 0.68 µg/mL (Staphylococcus aureus [6]): 4.9%
- inhibition of growth at 0.68 µg/mL (Vibrio parahaemolyticus [7]): 11.4%
- inhibition of growth at 0.017 µg/mL (Bacillus cereus [8]): 0%
- inhibition of growth at 3.4 µg/mL (Staphylococcus aureus [9]): 80.9%
- inhibition of growth at 6.8 µg/mL (Salmonella typhimurium [10]): 88.6%
- inhibition of growth at 0.34 µg/mL (Staphylococcus aureus [11]): 2.8%
- inhibition of growth at 0.068 µg/mL (Listeria monocytogenes [12]): 0.8%
- inhibition of growth at 0.017 µg/mL (Listeria monocytogenes [13]): 0.1%
- inhibition of growth at 3.4 µg/mL (Listeria monocytogenes [14]): 34.5%
- inhibition of growth at 0.34 µg/mL (Listeria monocytogenes [15]): 1.6%
- inhibition of growth at 3.4 µg/mL (Salmonella typhimurium [16]): 57.8%
- inhibition of growth at 0.068 µg/mL (Salmonella typhimurium [17]): 8.8%
- inhibition of growth at 0.68 µg/mL (Listeria monocytogenes [18]): 5.9%
- inhibition of growth at 6.8 µg/mL (Staphylococcus aureus [19]): 95.5%
- inhibition of growth at 6.8 µg/mL (Bacillus cereus [20]): 100%
- inhibition of growth at 0.068 µg/mL (Bacillus cereus [21]): 1.1%
- inhibition of growth at 0.068 µg/mL (Staphylococcus aureus [22]): 0%
- inhibition of growth at 0.017 µg/mL (Staphylococcus aureus [23]): 0%
- inhibition of growth at 0.017 µg/mL (Vibrio parahaemolyticus [24]): 5.6%
- inhibition of growth at 0.017 µg/mL (Escherichia coli [25]): 0.5%
- inhibition of growth at 0.34 µg/mL (Vibrio parahaemolyticus [26]): 6.1%
- inhibition of growth at 3.4 µg/mL (Vibrio parahaemolyticus [27]): 82.4%
- inhibition of growth at 6.8 µg/mL (Vibrio parahaemolyticus [28]): 99%
- inhibition of growth at 0.068 µg/mL (Vibrio parahaemolyticus [29]): 5.8%
- inhibition of growth at 0.34 µg/mL (Escherichia coli [30]): 1.3%
- inhibition of growth at 6.8 µg/mL (Listeria monocytogenes [31]): 51.6%
- inhibition of growth at 0.34 µg/mL (Bacillus cereus [32]): 1.8%
- inhibition of growth at 0.68 µg/mL (Escherichia coli [33]): 4.4%
- inhibition of growth at 0.34 µg/mL (Salmonella typhimurium [34]): 8.6%
- inhibition of growth at 0.68 µg/mL (Bacillus cereus [35]): 11%
- inhibition of growth at 6.8 µg/mL (Escherichia coli [36]): 27.5%
